pKi: −log10 of the molar value.

For one assay, the target named is Neprilysin (Homo sapiens, UniProt P08473). As to the kind of experiment: Inhibition of hGH-8His-NEP expressed in CHO cells preincubated for 15 mins followed by […] peptide substrate addition by fluorescence spectrophotometric analysis. In kind it is cell-based. Summed up:
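Secreted glycosylated human NEP ectodomain (hGH-8His fusion) from CHO cells, purified by cobalt affinity. Two-fold inhibitor serial dilution in 50 mM Tris pH 8.3, 0.05% Brij-35, 300 mM NaCl, 10 μM ZnCl₂. Enzyme and inhibitor preincubated 15 min at 22 °C. […] Continuous fluorescence at ex 320/em 405 nm. Triplicates, n ≥ 2 independent experiments.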

In assay [1] the target is T1, Angiotensin-converting enzyme (Homo sapiens, UniProt P12821). Briefly: Inhibition of recombinant human ACE C-domain expressed in CHO cells using Cbz-Phe-His-Leu as substrate preincubated for 15 mins followed by substrate addition and measured after 10 mins by fluorescence spectrophotometric analysis. Summed up:
(§1)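 Fully glycosylated single-domain human ACE (C-domain D629, N-domain Δ36NJ) from CHO cells. Two-fold inhibitor dilution in 100 mM potassium phosphate pH 8.3, 300 mM NaCl, 10 μM ZnCl₂. Preincubation 15 min at 22 °C. 10 min at 37 °C, stopped with NaOH/o-phthalaldehyde, then HCl. Triplicates, n ≥ 2 independent experiments.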

The next assay is filed under the species Homo sapiens. As to the kind of experiment: Selectivity ratio of Ki for human ACE N-domain expressed in CHO cells to Ki for human ACE C-domain expressed in CHO cells. It is filed as cell-based. A digest of the protocol: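 Ki for each ACE domain from IC50 by Cheng-Prusoff for competitive inhibition, Ki = IC50/(1 + [S]/Km). […] Ratio taken as N-domain Ki over C-domain Ki.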

Assay [2] addresses T1, Angiotensin-converting enzyme. Briefly: Inhibition of recombinant human ACE N-domain expressed in CHO cells using Cbz-Phe-His-Leu as substrate preincubated for 15 mins followed by substrate addition and measured after 10 mins by fluorescence spectrophotometric analysis. Summed up:
as §1

Neprilysin, sequence (P08473 whole entry, the tested form may be a part): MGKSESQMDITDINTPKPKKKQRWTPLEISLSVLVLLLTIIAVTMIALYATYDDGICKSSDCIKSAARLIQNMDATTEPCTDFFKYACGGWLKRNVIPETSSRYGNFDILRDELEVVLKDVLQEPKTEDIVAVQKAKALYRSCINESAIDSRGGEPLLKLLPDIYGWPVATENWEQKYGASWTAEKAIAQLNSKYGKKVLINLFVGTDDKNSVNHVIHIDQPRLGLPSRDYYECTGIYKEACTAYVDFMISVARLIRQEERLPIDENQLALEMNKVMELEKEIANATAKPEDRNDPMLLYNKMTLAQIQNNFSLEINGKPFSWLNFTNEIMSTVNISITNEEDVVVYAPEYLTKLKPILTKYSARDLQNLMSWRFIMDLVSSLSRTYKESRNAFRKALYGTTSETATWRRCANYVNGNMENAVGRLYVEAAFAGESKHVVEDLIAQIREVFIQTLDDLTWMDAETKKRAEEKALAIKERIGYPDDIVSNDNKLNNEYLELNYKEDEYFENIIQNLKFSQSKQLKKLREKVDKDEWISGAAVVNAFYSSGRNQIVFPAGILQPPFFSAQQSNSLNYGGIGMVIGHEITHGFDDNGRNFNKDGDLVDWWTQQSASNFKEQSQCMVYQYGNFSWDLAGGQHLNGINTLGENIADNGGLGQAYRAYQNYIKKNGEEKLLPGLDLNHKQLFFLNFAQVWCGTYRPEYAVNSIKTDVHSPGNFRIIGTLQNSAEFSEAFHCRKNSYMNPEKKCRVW
T1 sequence (P12821 whole entry): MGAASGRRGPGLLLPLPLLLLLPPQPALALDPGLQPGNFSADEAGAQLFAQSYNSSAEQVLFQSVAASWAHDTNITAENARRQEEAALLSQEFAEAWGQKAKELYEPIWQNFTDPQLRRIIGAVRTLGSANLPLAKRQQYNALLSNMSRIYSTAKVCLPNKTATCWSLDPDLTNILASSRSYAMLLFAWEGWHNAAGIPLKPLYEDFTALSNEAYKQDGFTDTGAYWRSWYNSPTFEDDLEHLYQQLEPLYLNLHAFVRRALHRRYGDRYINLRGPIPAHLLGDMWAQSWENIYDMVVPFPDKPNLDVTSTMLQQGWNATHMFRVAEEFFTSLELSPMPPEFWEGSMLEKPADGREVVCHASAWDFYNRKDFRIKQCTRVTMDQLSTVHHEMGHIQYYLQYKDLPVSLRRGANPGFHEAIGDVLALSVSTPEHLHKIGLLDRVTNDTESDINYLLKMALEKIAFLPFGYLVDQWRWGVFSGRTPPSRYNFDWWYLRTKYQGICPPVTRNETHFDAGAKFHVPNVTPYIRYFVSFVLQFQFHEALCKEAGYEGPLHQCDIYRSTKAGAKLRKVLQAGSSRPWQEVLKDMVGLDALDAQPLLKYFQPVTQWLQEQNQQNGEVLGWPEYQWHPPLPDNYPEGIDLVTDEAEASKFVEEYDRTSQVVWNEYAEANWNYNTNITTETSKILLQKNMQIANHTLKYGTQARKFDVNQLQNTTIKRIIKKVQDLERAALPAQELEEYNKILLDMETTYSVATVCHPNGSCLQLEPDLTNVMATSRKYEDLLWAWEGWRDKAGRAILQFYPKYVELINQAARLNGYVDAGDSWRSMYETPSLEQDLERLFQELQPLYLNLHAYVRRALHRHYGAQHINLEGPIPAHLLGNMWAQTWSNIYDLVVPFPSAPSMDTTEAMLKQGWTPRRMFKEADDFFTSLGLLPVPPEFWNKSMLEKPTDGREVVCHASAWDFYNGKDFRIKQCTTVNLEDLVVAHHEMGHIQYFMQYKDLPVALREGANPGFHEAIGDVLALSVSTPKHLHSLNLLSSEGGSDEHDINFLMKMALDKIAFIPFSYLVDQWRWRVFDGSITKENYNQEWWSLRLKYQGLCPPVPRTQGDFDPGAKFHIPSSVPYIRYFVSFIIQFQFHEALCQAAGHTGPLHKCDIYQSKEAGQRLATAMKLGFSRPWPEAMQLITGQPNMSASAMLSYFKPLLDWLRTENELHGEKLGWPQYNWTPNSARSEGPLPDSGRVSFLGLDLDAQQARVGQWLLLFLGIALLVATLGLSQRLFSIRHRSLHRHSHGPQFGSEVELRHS

Take `Cc1ccc([C@H]2CC[C@@H](C(=O)O)N2C(=O)CN[C@@H](CCc2ccccc2)C(=O)O)cc1`: the pKi was less than 4.30 on Neprilysin, 6.36 in assay [1] and 5.47 in assay [2]. In addition, the Ratio Ki in the assay listed under Homo sapiens amounted to 8.

In the case of `CCCC[C@H](N[C@@H](CCc1ccccc1)C(=O)O)C(=O)N[C@@H](Cc1ccc(O)cc1)C(=O)O`, the pKi is 6.22 on Neprilysin, 7.46 in assay [1] and 6.92 in assay [2]. The Ratio Ki in the assay filed under Homo sapiens was 3.5.

On to `NCCCC[C@H](N[C@@H](CCc1ccccc1)C(=O)O)C(=O)N[C@@H](Cc1c[nH]c2ccccc12)C(=O)O`, for which the pKi is less than 3.82 at Neprilysin, 8.05 in assay [1] and 5.77 in assay [2]. The Ratio Ki in the assay filed under Homo sapiens came out at 189.

For `CCCC[C@H](N[C@@H](CCc1ccccc1)C(=O)O)C(=O)N[C@@H](Cc1c[nH]c2ccccc12)C(=O)O`, the pKi was 4.72 at Neprilysin, 7.00 in assay [1] and 5.42 in assay [2]. The Ratio Ki in the assay listed under Homo sapiens worked out at 37.
